# Source: PubChem BioAssay
# LEDGF integ inh = blocks HIV-1 LEDGF/p75-dependent DNA integration; AID 743269; TR-FRET IN-LEDGF/p75 DNA integration, Eu/Cy5; 0.64% of 370,000 active; inhibition, % at 3.7 µM;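 active = inhibition above the screen-wide mean plus 3 SD, cut at about 13% in these data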;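 note: signal is the Cy5 over europium emission ratio at 671 and 618 nm; 0% = plate median of compound wells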
# rCAG binder = molecules binding r(CAG) RNA repeats; r(CAG) RNA repeat, TO-PRO-1 dye displacement fluorescence; inhibition, % at 3 µM; 1.3% of 370,000 active;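 active = inhibition above the plate cutoff, the mean of all test compounds on that plate plus 3 SD, cut at about 35% in these data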;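 note: 0% = DMSO alone and 100% = 100 µM mitoxantrone as full dye displacement; higher means more dye released from RNA so lower well fluorescence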
# DAGLB inhibitor = blocks human DAGLB lipase activity. HEK293T DAGLB membrane lysate, EnzChek fluorogenic substrate. inhibition, % at 5.17 µM. 0.059% of 340,000 active. AID 504411; in the data active = inhibition above about 34%;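 note: 0% = enzyme with vehicle and 100% = wells lacking enzyme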
# Target sequence (Q8NCG7 whole entry, looked up): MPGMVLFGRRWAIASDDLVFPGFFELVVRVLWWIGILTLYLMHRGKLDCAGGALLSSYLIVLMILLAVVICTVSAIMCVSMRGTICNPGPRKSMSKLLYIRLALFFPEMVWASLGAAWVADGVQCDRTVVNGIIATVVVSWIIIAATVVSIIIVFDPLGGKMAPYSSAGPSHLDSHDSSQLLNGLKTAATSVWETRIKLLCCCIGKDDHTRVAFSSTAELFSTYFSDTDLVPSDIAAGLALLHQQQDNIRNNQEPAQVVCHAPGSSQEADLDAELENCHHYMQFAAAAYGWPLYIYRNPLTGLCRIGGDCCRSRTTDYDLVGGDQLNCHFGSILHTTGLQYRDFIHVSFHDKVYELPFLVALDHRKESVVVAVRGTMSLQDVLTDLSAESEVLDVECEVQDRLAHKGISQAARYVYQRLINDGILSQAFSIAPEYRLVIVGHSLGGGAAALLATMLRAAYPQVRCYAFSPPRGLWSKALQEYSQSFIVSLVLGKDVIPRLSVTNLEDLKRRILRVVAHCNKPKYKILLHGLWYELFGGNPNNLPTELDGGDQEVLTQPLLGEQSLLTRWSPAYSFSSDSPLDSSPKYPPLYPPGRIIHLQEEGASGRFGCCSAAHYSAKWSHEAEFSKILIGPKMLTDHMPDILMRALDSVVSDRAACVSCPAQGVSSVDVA
# PRMT1 inh = blocks human protein arginine methyltransferase 1; recombinant PRMT1, activity-based probe fluorescence polarization; Q99873; inhibition, % at 2.79 µM; 1.3% of 370,000 active;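 active = inhibition above about 21% made by adding two undisclosed values, limit read from the data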
# mABHD4 FP = ABHD4 (mouse) inhibition, primary FP screen; Q8VD66; purified mABHD4, FP-Rh probe fluorescence polarization; inhibition, % at 8.92 µM; 0.54% of 370,000 active; AID 720543;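 active = inhibition exceeding the mean over every tested compound plus 3 SD, cut at about 30% in these data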;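 note: 0% = plate median of compound wells and 100% = S159A mutant with DMSO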
#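 Test system: mABHD4 protein | Buffer or medium: HEPES pH 7.0 buffer, 150 mM NaCl, 0.01% Pluronic F-127 | Probe or stimulus: FP-Rh fluorescent activity-based probe, added after compound pre-incubation | Timing: Pre-incubation 45 min, probe exposure 60 min, at 25 °C | Technique: Fluorescence polarization, excitation 525 nm, emission 598 nm, BODIPY TMR filters | Repeats: Single well per compound (singlicate)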
# HTRA1 inh = blocks human HTRA1 serine peptidase. inhibition, % at 5.96 µM. 0.5% of 340,000 active. recombinant HTRA1, FP-rhodamine activity-based probe, fluorescence polarization. AID 504803; in the data active = inhibition above about 36%;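 note: 0% = enzyme with DMSO and 100% = wells lacking enzyme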
# HTRA1 conf = confirmation of human HTRA1 inhibitors; shares compounds with HTRA1 inh; recombinant HTRA1, FP-rhodamine activity-based probe, fluorescence polarization; inhibition, % at 5.96 µM; 66% of 1,600 active; AID 540248;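 active = mean inhibition over three repeats above a set limit taken from the earlier primary screen, cut at about 37% in these data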;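 note: 0% = HTRA1 with DMSO and 100% = wells lacking HTRA1; inhibitors block probe binding so polarization drops and inhibition rises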
# * hit, by the source's call; i = inactive; x = not tested or not shown. Hits are enriched below; roughly 3.2% of the tested compounds scored in any of these assays.
SMILES,LEDGF integ inh,rCAG binder,DAGLB inhibitor,PRMT1 inh,mABHD4 FP,HTRA1 inh,HTRA1 conf
CCOc1ccc(CNc2ccc(N3CCCC3)cc2)cc1,x,x,9.6,x,x,57.8*,9.2
CCOc1ccc(S(=O)(=O)N(C)c2ccc(OCC(=O)NCc3ccco3)cc2)cc1,-1.8,-4.9,-4.3,0.9,6.0,-8.8,x
C=CCN1CCc2c(cc(O)c(O)c2Cl)C(c2ccccc2)C1 (stereo unspecified),-3.0,6.4,7.1,1.5,13.6,42.6*,69.8*
COc1ccc2[nH]c(=O)cc(C(=O)O)c2c1,6.1,8.3,-1.4,-0.6,6.6,3.2,x
CC1CCCC(NC(=O)CNCc2ccccc2F)C1C (stereo unspecified),-1.0,-9.3,-2.0,-1.1,3.5,-0.1,x
CCCC(=O)NC(c1ccccc1Cl)c1ccc2cccnc2c1O (stereo unspecified),-3.2,4.2,11.6,1.9,7.2,37.8*,39.8*
C/C(=N\NC(=O)c1cccc(S(=O)(=O)Nc2ccc(C)cc2C)c1)c1ccncc1,0.1,8.3,0.5,-0.5,-8.5,-7.4,x
CCCCc1c(O)nc(SCC(=O)NCC2CCCO2)[nH]c1=O (stereo unspecified),-2.2,-1.7,-1.4,-0.3,-3.6,-0.5,x
CC(C)(C)c1ccc(Cn2c(=O)cnc3ccccc32)cc1,3.4,-1.7,-5.3,-1.5,2.1,-13.7,x
Cc1cc(=O)n(CCCc2ccccc2)[nH]1,0.6,-2.5,3.7,3.6,9.2,-6.4,x
Cc1ccc2nc(-c3ccccn3)c(NC3CCCC3)n2c1,2.5,-1.7,2.8,-1.3,11.2,37.8*,37.9*
Clc1cccc(CSc2ncnc3c2ncn3C2CCCCO2)c1 (stereo unspecified),-0.7,-2.2,-4.8,-0.1,0.1,-10.8,x
Cc1nc(N)sc1N=Nc1ccccc1C(F)(F)F,8.0,4.6,28.0,0.6,9.1,40.0*,30.4
Cc1ccc(S(=O)(=O)Nc2ccc3oc(=O)sc3c2)c(C)c1,-1.0,23.9,4.8,58.7*,-20.5,36.9*,0.6
OCCN(CCO)c1ccc(C(c2ccccc2Cl)c2ccc(N(CCO)CCO)cc2Cl)c(Cl)c1,x,x,4.3,x,x,43.7*,60.9*
O=C1CC(c2ccccc2)CC(=NCCO)/C1=C(\O)CCCN1C(=O)c2ccccc2C1=O (stereo unspecified),3.1,-5.2,-3.0,0.8,-1.6,0.0,x
CN(C)c1ccc(Nc2nc(-c3cccnc3)cs2)cc1,-0.2,7.0,4.2,7.0,27.4,14.6,x
CCC(c1ccc(O)c(O)c1)C(CC)c1ccc(O)c(O)c1 (stereo unspecified),x,x,2.7,x,x,59.5*,67.6*
COc1ccccc1C(=O)Nc1ccc(S(=O)(=O)Nc2cc(C)nc(C)n2)cc1,-3.1,10.1,0.6,-2.4,-8.3,1.3,x
C=CCn1c(SCN2C(=O)c3ccccc3C2=O)nc2ccc(Cl)cc2c1=O,-3.9,-1.6,-3.7,0.5,1.3,13.2,x
CCCCNc1c2c3c(cccc3n(C)c1=O)C(=O)c1ccccc1-2,x,x,i,x,x,67.7*,69.8*
COc1ccccc1/C=C1\SC(=S)N(CCC(=O)NNC(=O)c2ccccc2O)C1=O,x,x,3.4,x,x,39.4*,68.2*
CCOC(=O)N1CCC(NC(=O)c2ccc3c(c2)N(Cc2ccc(F)cc2)CCS3)CC1,2.6,4.0,2.5,0.4,3.5,-8.4,x
O=C(O)c1cc(S(=O)(=O)NC(CO)C(O)c2ccc([N+](=O)[O-])cc2)ccc1Br (stereo unspecified),-2.4,1.4,-1.4,-0.6,-1.3,2.7,x
O=C(CCCN1C(=O)/C(=C/c2cccs2)SC1=S)NNC(=O)c1ccccc1O,-0.6,4.4,6.4,-3.3,8.5,57.3*,72.2*
SMILES,LEDGF integ inh,rCAG binder,DAGLB inhibitor,PRMT1 inh,mABHD4 FP,HTRA1 inh,HTRA1 conf
CCC(=O)NC(c1ccc(Cl)cc1Cl)c1ccc2cccnc2c1O (stereo unspecified),-6.0,1.2,14.0,-4.5,18.8,74.3*,72.9*
Cc1sc2ncnc(N/N=C/c3ccccc3O)c2c1C,-0.2,9.1,3.2,-0.7,21.6,59.7*,60.6*
Nc1[nH]c(C(=O)c2ccc(Br)cc2)c(-c2ccc(Cl)c(Cl)c2)c1C(=O)NCCc1c[nH]c2ccccc12,0.9,9.2,x,-1.3,15.1,x,x
CCCCCCCCCCCCN1[C@@H](CC(=O)O)c2cc(C(F)(F)F)ccc2S1(=O)=O,4.2,27.8,11.2,3.5,-35.7,-51.0,x
Oc1cc(Nc2ccncc2)cc2cccnc12,-9.8,15.1,0.9,2.5,-2.9,43.0*,37.1*
Oc1ccc(CCNc2c3ccccc3nc3ccccc23)cc1O,4.3,14.4,-0.6,11.8,23.0,62.2*,83.8*
CC(C)N=c1scc(-c2ccco2)n1/N=C/c1ccc(O)c(O)c1,-4.2,19.8,8.3,7.6,36.3*,67.4*,57.8*
Cn1cccc1/C=N/NC(=O)c1cc2ccccc2cc1O,-2.9,32.7,8.2,-4.4,13.1,40.2*,28.8
CCn1c2ccccc2c2nnc(SCc3ccccc3)nc21,0.4,5.1,-12.8,-0.8,-5.5,-55.9,x
Cc1ccc2[nH]c(=O)c(C3C(C#N)=C(N)Oc4c3ccc3cccnc43)cc2c1 (stereo unspecified),-1.8,17.0,29.1,4.4,22.4,73.1*,26.7
CN=c1scc(-c2cccs2)n1/N=C/c1ccccc1O,-2.6,5.2,-19.1,-1.6,3.0,-5.7,x
O=C(COC(=O)c1ccc(Br)o1)NCc1ccc(Cl)cc1,1.7,0.0,-3.0,-5.1,0.6,0.0,x
COC(=O)Cc1[nH]c(=O)[nH]c1C(=O)OC,0.4,2.0,-1.2,-4.5,0.5,2.5,x
O=C(COC(=O)c1cc(S(=O)(=O)N2CCOCC2)ccc1F)c1ccc[nH]1,-3.5,1.7,-0.6,2.5,-7.2,-2.1,x
COc1cccc(CNc2ccc(N3CCCCC3)cc2)c1OC,6.7,5.8,12.4,2.5,24.8,59.5*,7.4
O=C(c1[nH]c(C(F)(F)F)nc1-c1ccccc1)N1CCN(c2ccncc2)CC1,2.8,0.8,x,-2.6,1.4,x,x
O/C=c1\ccc2cccc3nc(C(F)(F)F)nc1c23,4.5,-84.7,-23.7,40.1*,28.0,43.0*,99.4*
COCCN(C(=O)C(F)(F)F)C(C(=O)NC1CCCCC1)c1ccco1 (stereo unspecified),-4.2,-1.0,1.1,-0.2,0.9,0.8,x
CCN(CC)c1ccc(N=Cc2ccccc2[N+](=O)[O-])cc1,15.1*,8.4,12.1,20.0,46.7*,53.4*,146.2*
